From ChEMBL document CHEMBL1154778, “Synthesis and biological evaluation of C-5 methyl substituted 4-arylthio and 4-aryloxy-3-Iodopyridin-2(1H)-one type anti-HIV agents” (J Med Chem, 2009)

Tests used:
[1] = Selectivity index, ratio of CC50 for human MT4 cells to IC50 for HIV-1 LAI harboring wild type reverse transcriptase infected in human MT4 cells; assay type: functional
Outline: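 Cytotoxicity was measured in mock-infected MT4 cultures (30000 cells/well) given the same compound concentration range, run in parallel with the infected cultures for 5 days at 37 °C, 5% CO2, with MTT viability. CC50 was the concentration reducing viability by 50% versus the drug-free control. SI was CC50 divided by IC50 against HIV-1 LAI.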

[2] = test system: Human immunodeficiency virus 1; test: Antiviral activity against HIV1 HXB2 harboring 190A mutant reverse transcriptase infected in human MT4 cells after 5 days by MTT assay; assay type: functional, organism-based; details: Human immunodeficiency virus 1, HXB2, MT4, 120 h
Outline: (§1)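 Mutant viruses were made by recombining the mutant PR-RT sequence into a PR-RT-deleted HIV-1 HXB2 proviral clone. MT4 cells were grown in RPMI 1640 with 10% FCS and antibiotics. Virus at 200 CCID50/well and 30000 cells/well were incubated with varied compound concentrations for 5 days at 37 °C, 5% CO2. MTT viability gave IC50, the concentration giving 50% infection versus the drug-free control.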

[3] = test system: Human immunodeficiency virus 1; test: Antiviral activity against HIV1 HXB2 harboring 106A mutant reverse transcriptase infected in human MT4 cells after 5 days by MTT assay; assay type: functional, organism-based; details: Human immunodeficiency virus 1, HXB2, MT4, 120 h; outline: as §1
[4] = test system: Human immunodeficiency virus 1; test: Antiviral activity against HIV1 HXB2 harboring 101E mutant reverse transcriptase infected in human MT4 cells after 5 days by MTT assay; assay type: functional, organism-based; details: Human immunodeficiency virus 1, HXB2, MT4, 120 h; outline: as §1
[5] = test system: Human immunodeficiency virus 1; test: Antiviral activity against HIV1 HXB2 harboring K103N mutant reverse transcriptase infected in human MT4 cells after 5 days by MTT assay; assay type: functional, organism-based; details: Human immunodeficiency virus 1, HXB2, MT4, 120 h; outline: as §1
[6] = test system: Human immunodeficiency virus 1; test: Antiviral activity against HIV1 HXB2 harboring Y188L mutant reverse transcriptase infected in human MT4 cells after 5 days by MTT assay; assay type: functional, organism-based; details: Human immunodeficiency virus 1, HXB2, MT4, 120 h; outline: as §1
[7] = test system: Human immunodeficiency virus 1; test: Antiviral activity against HIV-1 LAI harboring wild type reverse transcriptase infected in human MT4 cells after 5 days by MTT assay; assay type: functional, organism-based; details: Human immunodeficiency virus 1, LAI, MT4, 120 h
Outline: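 MT4 cells were kept in RPMI 1640 with 10% fetal calf serum and antibiotics at 37 °C, 5% CO2. A range of compound concentrations was incubated with HIV-1 LAI at 200 CCID50/well and 30000 MT4 cells/well for 5 days at 37 °C. Cell viability was read by MTT, and IC50 was the concentration giving 50% infection versus the drug-free control.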

[8] = test system: Human immunodeficiency virus 1; test: Antiviral activity against HIV1 HXB2 harboring Y181C mutant reverse transcriptase infected in human MT4 cells after 5 days by MTT assay; assay type: functional, organism-based; details: Human immunodeficiency virus 1, HXB2, MT4, 120 h; outline: as §1
[9] = test system: Human immunodeficiency virus 1; test: Antiviral activity against HIV1 HXB2 harboring 100I mutant reverse transcriptase infected in human MT4 cells after 5 days by MTT assay; assay type: functional, organism-based; details: Human immunodeficiency virus 1, HXB2, MT4, 120 h; outline: as §1
[10] = test system: Human immunodeficiency virus 1; test: Antiviral activity against HIV1 HXB2 harboring K103N and Y181C mutant reverse transcriptase infected in human MT4 cells after 5 days by MTT assay; assay type: functional, organism-based; details: Human immunodeficiency virus 1, HXB2, MT4, 120 h; outline: as §1
[11] = test system: Human immunodeficiency virus 1; test: Antiviral activity against HIV1 HXB2 harboring 100I and K103N mutant reverse transcriptase infected in human MT4 cells after 5 days by MTT assay; assay type: functional, organism-based; details: Human immunodeficiency virus 1, HXB2, MT4, 120 h; outline: as §1
[12] = test system: Human immunodeficiency virus 1; test: Antiviral activity against HIV1 HXB2 harboring 179E mutant reverse transcriptase infected in human MT4 cells after 5 days by MTT assay; assay type: functional, organism-based; details: Human immunodeficiency virus 1, HXB2, MT4, 120 h; outline: as §1
[13] = test system: Human immunodeficiency virus 1; test: Antiviral activity against HIV1 HXB2 harboring 101E and K103N mutant reverse transcriptase infected in human MT4 cells after 5 days by MTT assay; assay type: functional, organism-based; details: Human immunodeficiency virus 1, HXB2, MT4, 120 h; outline: as §1
[14] = test system: Human immunodeficiency virus 1; test: Antiviral activity against HIV1 HXB2 harboring 227C mutant reverse transcriptase infected in human MT4 cells after 5 days by MTT assay; assay type: functional, organism-based; details: Human immunodeficiency virus 1, HXB2, MT4, 120 h; outline: as §1
[15] = test system: Human immunodeficiency virus 1; test: Antiviral activity against HIV1 HXB2 harboring 227L and 106A mutant reverse transcriptase infected in human MT4 cells after 5 days by MTT assay; assay type: functional, organism-based; details: Human immunodeficiency virus 1, HXB2, MT4, 120 h; outline: as §1
[16] = test system: Human immunodeficiency virus 1; test: Antiviral activity against HIV1 HXB2 harboring 138K mutant reverse transcriptase infected in human MT4 cells after 5 days by MTT assay; assay type: functional, organism-based; details: Human immunodeficiency virus 1, HXB2, MT4, 120 h; outline: as §1
[17] = test system: Human immunodeficiency virus 1; test: Antiviral activity against HIV1 HXB2 harboring 190S mutant reverse transcriptase infected in human MT4 cells after 5 days by MTT assay; assay type: functional, organism-based; details: Human immunodeficiency virus 1, HXB2, MT4, 120 h; outline: as §1
[18] = test system: Human immunodeficiency virus 1; test: Ratio of efavirenz IC50 to compound IC50 for HIV1 HXB2 harboring 100I and K103N mutant reverse transcriptase infected in human MT4 cells; assay type: functional

Row | Compound | Ratio CC50/IC50 [1] | IC50 [2] | IC50 [3] | IC50 [4] | IC50 [5] | IC50 [6] | IC50 [7] | IC50 [8] | IC50 [9] | IC50 [10] | IC50 [11] | IC50 [12] | IC50 [13] | IC50 [14] | IC50 [15] | IC50 [16] | IC50 [17] | EC50 [15] | Ratio IC50 [18]
1 | CCc1c(C)[nH]c(=O)c(N(C)C)c1Cc1cc(C)cc(C)c1 | 12589 | 63.1 nM | 39.8 nM | 15.8 nM | 31.6 nM | 251 nM | 7.94 nM | 100 nM | 50.1 nM | 794 nM |  |  |  |  |  |  |  |  | 
2 | CCc1c(C)[nH]c(=O)c(N(C)C)c1C(=O)c1cc(C)cc(C)c1 | 2512 | 12.6 nM | 6.31 nM | 7.94 nM | 10 nM | 158 nM | 3.98 nM | 63.1 nM | 6.31 nM | 158 nM | 39.8 nM | 2.51 nM | 12.6 nM | 631 nM | 398 nM | 6.31 nM | 3.98 nM |  | 
3 | Cc1cc(C)cc(Oc2c(CSCc3ccco3)c(C)[nH]c(=O)c2I)c1 | >79433 | 3.16 nM | 1.58 nM | 6.31 nM | 1 nM | 31.6 nM | 1.25 nM | 5 nM | 6.31 nM | 5.01 nM | 31.6 nM | 1 nM | 3.98 nM | 39.8 nM | 125 nM | 1.25 nM | 1.25 nM |  | 
4 | Cc1cc(C)cc(Oc2c(CSCc3csc(C)n3)c(C)[nH]c(=O)c2I)c1 | >100000 |  |  |  | 1 nM | 7.9 nM | 1 nM | 6.3 nM | 3.16 nM |  | 158 nM |  |  | 39.8 nM |  |  |  | 158 nM | 
5 | COCCSCc1c(C)[nH]c(=O)c(I)c1Oc1cc(C)cc(C)c1 | >50119 |  |  |  | 1.58 nM | 31.6 nM | 1.99 nM | 7.94 nM | 10 nM |  |  |  |  | 199 nM | 199 nM |  |  |  | 
6 | Cc1cc(C)cc(Oc2c(Cn3ccnc3)c(C)[nH]c(=O)c2I)c1 | >50118 | 8 nM | 3.7 nM | 9.2 nM | 2.51 nM | 31.6 nM | 1.99 nM | 10 nM | 6.31 nM | 71.2 nM | 23.7 nM | 5.1 nM | 28.6 nM |  |  | 11.2 nM | 2.2 nM |  | 
7 | Cc1cc(C)cc(Sc2c(CSCc3cccs3)c(C)[nH]c(=O)c2I)c1 | >10000 |  |  |  | 10 nM | 794 nM | 10 nM | 39.8 nM |  |  |  |  |  |  |  |  |  |  | 
8 | Cc1cc(C)cc(Sc2c(Cn3cc(Br)cn3)c(C)[nH]c(=O)c2I)c1 | >10000 |  |  |  | 5.01 nM | 316 nM | 10 nM | 39.8 nM |  |  |  |  |  |  |  |  |  |  | 
9 | Cc1cc(C)cc(Sc2c(Cn3ncnn3)c(C)[nH]c(=O)c2I)c1 | >158489 | 1 nM | 0.6 nM | 3.3 nM | 1.25 nM | 31.6 nM | 0.63 nM | 10 nM | 1.25 nM | 32.9 nM | 3.98 nM | 0.8 nM | 5 nM | 50.1 nM | 50.1 nM | 2.6 nM | 0.3 nM |  | 
10 | CC(=O)c1c(C)cn(Cc2c(C)[nH]c(=O)c(I)c2Sc2cc(C)cc(C)c2)c1C | 5012 |  |  |  | 50.1 nM | 199 nM | 10 nM | 63 nM |  |  |  |  |  |  |  |  |  |  | 
11 | Cc1cc(C)cc(Oc2c(Cn3cnnn3)c(C)[nH]c(=O)c2I)c1 | >100000 | 3.7 nM | 2 nM | 4 nM | 1.4 nM | 10.3 nM | 0.79 nM | 5.9 nM | 4 nM | 17.4 nM | 4.7 nM | 1.4 nM | 4.6 nM | 2.6 nM | 3.8 nM | 3.9 nM | 0.4 nM |  | 
12 | CCSCc1c(C)[nH]c(=O)c(I)c1Oc1cc(C)cc(C)c1 | >79433 | 19.9 nM | 7.94 nM | 19.9 nM | 6.3 nM | 31.6 nM | 1.25 nM | 6.3 nM | 7.94 nM | 19.9 nM | 15.8 nM | 10 nM | 19.9 nM | 199 nM | 125 nM | 25.1 nM | 10 nM |  | 
13 | Cc1cc(C)cc(Sc2c(Cn3cnnn3)c(C)[nH]c(=O)c2I)c1 | >79433 | 0.9 nM | 0.5 nM | 1.4 nM | 0.31 nM | 15.8 nM | 1.25 nM | 7.9 nM | 0.79 nM | 6.8 nM | 1.25 nM | 0.8 nM | 1 nM | 31.6 nM | 39.8 nM | 1.1 nM | 0.2 nM |  | 1000
14 | O=C1Nc2ccc(Cl)cc2[C@@](C#CC2CC2)(C(F)(F)F)O1 [EFAVIRENZ] |  | 10 nM |  | 6.3 nM |  |  |  |  |  |  |  | 5.01 nM |  |  | 25.1 nM |  | 251 nM |  | 
15 | Cc1ccnc2c1NC(=O)c1cccnc1N2C1CC1 [NEVIRAPINE] |  |  |  |  |  | 100000 nM |  | 10000 nM |  | 100000 nM |  | 195 nM |  | 135 nM | 163 nM | 51 nM | 44 nM |  | 
